{"data": "Published values collected from several papers", "note": "Compare with care: the assays were run in different laboratories."}
{"Compound": "Cc1ccc2[nH]nc(-c3nnc(Nc4ccc(Cl)cc4)s3)c2c1", "tested on": "Staphylococcus epidermidis", "assay": "microbial growth", "test system": "ATCC12228", "measurement": "MIC", "value": "133 µg/mL"}
{"Compound": "O=C(CCCCCCC(=O)Nc1ccccc1)NO", "tested on": "OCI-Ly1", "assay": "cell growth or viability, ATP luminescence", "conditions": "0.5 µM, 5 days", "measurement": "viability", "value": "74.3%"}
{"Compound": "CCCCCCCCCCCCCCCCCCOc1ccccc1CC(=O)OCCC[N+](C)(C)C", "tested on": "HOP-62", "assay": "cell growth or viability, SRB", "conditions": "10 µM", "measurement": "inhibition", "value": "32.9%"}
{"Compound": "Cc1ccc2[nH]nc(-c3nnc(Nc4ccc(Cl)c(Br)c4)s3)c2c1", "tested on": "Staphylococcus epidermidis", "assay": "microbial growth", "test system": "ATCC12228", "measurement": "MIC", "value": "235 µg/mL"}
{"Compound": "CCCCCCCCCCCCCCCCCCOc1cccc(CC(=O)OCCC[N+](C)(C)C)c1", "tested on": "HOP-92", "assay": "cell growth or viability, SRB", "conditions": "10 µM", "measurement": "inhibition", "value": "22.4%"}
{"Compound": "Cc1n[nH]c2ccc3nc(-c4ccc(C(=O)NCCN(C)C)nc4)c4c(c3c12)CCCCC4", "tested on": "K562", "assay": "cell growth or viability, resazurin", "conditions": "72 h", "measurement": "GI50", "value": "8.5 µM"}
{"Compound": "O=C(NO)c1ccc(CC(=O)N(CCO)c2ccccc2)cc1", "tested on": "OCI-Ly1", "assay": "cell growth or viability, ATP luminescence", "conditions": "1 µM, 5 days", "measurement": "viability", "value": "74.7%"}
{"Compound": "CCCCCCCCCCCCCCCCCCOc1ccc(CC(=O)OCC[N+](CC)(CC)CC)cc1", "tested on": "HOP-92", "assay": "cell growth or viability, SRB", "conditions": "10 µM", "measurement": "inhibition", "value": "13.3%"}
{"Compound": "Cc1ccc2[nH]nc(-c3nnc(Nc4ccc(Br)cc4)s3)c2c1", "tested on": "Staphylococcus epidermidis", "assay": "microbial growth", "test system": "ATCC12228", "measurement": "MIC", "value": "190 µg/mL"}
{"Compound": "Cc1n[nH]c2ccc3nc(-c4ccc(C(=O)NCCN(C)C)cc4)c4c(c3c12)CCCCC4", "tested on": "K562", "assay": "cell growth or viability, resazurin", "conditions": "72 h", "measurement": "GI50", "value": "2.9 µM"}
{"Compound": "O=C(/C=C/c1cccc(C(=O)NO)c1)NO", "tested on": "OCI-Ly1", "assay": "cell growth or viability, ATP luminescence", "conditions": "0.5 µM, 5 days", "measurement": "viability", "value": "108%"}
{"Compound": "CC(=O)NC[C@H]1CN(c2ccc(N3CCOCC3)c(F)c2)C(=O)O1", "tested on": "Staphylococcus epidermidis", "assay": "microbial growth", "conditions": "clinical isolate", "measurement": "MIC90", "value": "2 µg/mL"}
{"Compound": "Cc1ccc2[nH]nc(-c3nnc(Nc4cc(Cl)cc(Br)c4)s3)c2c1", "tested on": "Staphylococcus epidermidis", "assay": "microbial growth", "test system": "ATCC12228", "measurement": "MIC", "value": "210 µg/mL"}
{"Compound": "O=C(Nc1ccc(Cl)cc1)C1CCCN(C(=O)c2cc(C(F)(F)F)cc(C(F)(F)F)c2)C1 (racemic)", "tested on": "OCI-Ly1", "assay": "cell growth or viability, ATP luminescence", "conditions": "1 µM, 5 days", "measurement": "viability", "value": "161%"}
{"Compound": "Cc1n[nH]c2ccc3nc(-c4ccc(C(=O)NCCN(C)C)cc4)c4c(c3c12)CCC(C)(C)C4", "tested on": "K562", "assay": "cell growth or viability, resazurin", "conditions": "72 h", "measurement": "GI50", "value": "6.4 µM"}
{"Compound": "CC[C@H]1OC(=O)[C@H](C)[C@@H](O[C@H]2C[C@@](C)(OC)[C@@H](O)[C@H](C)O2)[C@H](C)[C@@H](O[C@@H]2O[C@H](C)C[C@H](N(C)C)[C@H]2O)[C@](C)(O)C[C@@H](C)/C(=N\\OCOCCOC)[C@H](C)[C@@H](O)[C@]1(C)O", "tested on": "Staphylococcus epidermidis", "assay": "microbial growth", "conditions": "clinical isolate", "measurement": "MIC50", "value": "32 µg/mL"}
{"Compound": "O=C(NCCN1CCCC1)c1ccc(-c2nc3ccc4[nH]ncc4c3c3c2CCCC3)cc1", "tested on": "K562", "assay": "cell growth or viability, resazurin", "conditions": "72 h", "measurement": "GI50", "value": "2.7 µM"}
{"Compound": "O=C(CCCCCCSc1ccc2ccccc2c1)NO", "tested on": "OCI-Ly1", "assay": "cell growth or viability, ATP luminescence", "conditions": "0.5 µM, 5 days", "measurement": "viability", "value": "173%"}
{"Compound": "CCCCCCCCCCCCCCCCCCOc1cccc(CC(=O)OCC[N+]2(C)CCOCC2)c1", "tested on": "HOP-62", "assay": "cell growth or viability, SRB", "conditions": "10 µM", "measurement": "inhibition", "value": "9.38%"}
{"Compound": "Cc1ccc2[nH]nc(-c3nnc(Nc4ccc(F)cc4)s3)c2c1", "tested on": "Staphylococcus epidermidis", "assay": "microbial growth", "test system": "ATCC12228", "measurement": "MIC", "value": "123 µg/mL"}
{"Compound": "CN(C)CCN(C)C(=O)c1ccc(-c2nc3ccc4[nH]ncc4c3c3c2CCCCC3)cn1", "tested on": "K562", "assay": "cell growth or viability, resazurin", "conditions": "72 h", "measurement": "GI50", "value": "9.2 µM"}
{"Compound": "CCCCCCCCCCCCCCCCCCOc1ccccc1CC(=O)OCC[N+]1(C)CCCC1", "tested on": "HOP-92", "assay": "cell growth or viability, SRB", "conditions": "10 µM", "measurement": "inhibition", "value": "67.3%"}
{"Compound": "CC1(C)S[C@@H]2[C@H](NC(=O)[C@H](N)c3ccccc3)C(=O)N2[C@H]1C(=O)O", "tested on": "Staphylococcus epidermidis", "assay": "microbial growth", "conditions": "clinical isolate", "measurement": "MIC50", "value": "8 µg/mL"}
{"Compound": "O=C(NCCN1CCCCC1)c1ccc(-c2nc3ccc4[nH]ncc4c3c3c2CCCC3)cc1", "tested on": "K562", "assay": "cell growth or viability, resazurin", "conditions": "72 h", "measurement": "GI50", "value": "7.5 µM"}
{"Compound": "COc1c(N2C[C@@H]3CCCN[C@@H]3C2)c(F)cc2c(=O)c(C(=O)O)cn(C3CC3)c12", "tested on": "Staphylococcus epidermidis", "assay": "microbial growth, broth dilution", "conditions": "clinical isolate", "measurement": "MIC50", "value": "0.5 µg/mL"}
{"Compound": "COC(=O)CNC(=O)C(=O)OC", "tested on": "OCI-Ly1", "assay": "cell growth or viability, ATP luminescence", "conditions": "1 µM, 5 days", "measurement": "viability", "value": "146%"}
{"Compound": "CCCCCCCCCCCCCCCCCCOc1ccccc1CC(=O)OCC[N+]1(C)CCCCC1", "tested on": "HOP-62", "assay": "cell growth or viability, SRB", "conditions": "10 µM", "measurement": "inhibition", "value": "30%"}
{"Compound": "C=C[C@]1(C)C[C@@H](OC(=O)CS[C@@H]2C[C@H]3CC[C@@H](C2)N3C)[C@]2(C)[C@H](C)CC[C@]3(CCC(=O)[C@H]32)[C@@H](C)[C@@H]1O", "tested on": "Staphylococcus epidermidis", "assay": "microbial growth", "test system": "MRSE", "conditions": "clinical isolate", "measurement": "MIC90", "value": "0.0625 µg/mL"}
{"Compound": "CC(=O)OC[C@H]1O[C@@H](n2cnc(N)nc2=O)[C@H](OC(C)=O)[C@@H]1OC(C)=O", "tested on": "OCI-Ly1", "assay": "cell growth or viability, ATP luminescence", "conditions": "0.1 µM, 5 days", "measurement": "viability", "value": "177%"}
{"Compound": "CN(C)CCNC(=O)c1ccc(-c2nc3ccc4[nH]ncc4c3c3c2CCCCC3)cc1", "tested on": "K562", "assay": "cell growth or viability, resazurin", "conditions": "72 h", "measurement": "GI50", "value": "1.5 µM"}
{"Compound": "CN[C@H](CC(C)C)C(=O)N[C@H]1C(=O)N[C@@H](CC(N)=O)C(=O)N[C@H]2C(=O)N[C@H]3C(=O)N[C@H](C(=O)N[C@H](C(=O)O)c4cc(O)cc(O)c4-c4cc3ccc4O)[C@H](O)c3ccc(c(Cl)c3)Oc3cc2cc(c3O[C@@H]2O[C@H](CO)[C@@H](O)[C@H](O)[C@H]2O[C@H]2C[C@](C)(N)[C@H](O)[C@H](C)O2)Oc2ccc(cc2Cl)[C@H]1O", "tested on": "Staphylococcus epidermidis", "assay": "microbial growth, broth dilution", "conditions": "clinical isolate", "measurement": "MIC90", "value": "2 µg/mL"}
{"Compound": "CCCCCCCCCCCCCCCCCCOc1ccc(CC(=O)OCCC[N+](C)(C)C)cc1", "tested on": "HOP-92", "assay": "cell growth or viability, SRB", "conditions": "10 µM", "measurement": "inhibition", "value": "22.1%"}
{"Compound": "Cc1n[nH]c2ccc3nc(-c4ccc(C(=O)N(C)CCN(C)C)cc4)c4c(c3c12)CCC(F)(F)C4", "tested on": "K562", "assay": "cell growth or viability, resazurin", "conditions": "72 h", "measurement": "GI50", "value": "9.1 µM"}
{"Compound": "CCCCCCCCCCCCCCCCCCOc1ccc(CC(=O)OCC[N+]2(C)CCCCC2)cc1", "tested on": "HOP-92", "assay": "cell growth or viability, SRB", "conditions": "10 µM", "measurement": "inhibition", "value": "2.18%"}
{"Compound": "O=C(Nc1cccc(Br)c1)c1cccc(S(=O)(=O)N2CCCCCC2)c1", "tested on": "OCI-Ly1", "assay": "cell growth or viability, ATP luminescence", "conditions": "0.1 µM, 5 days", "measurement": "viability", "value": "178%"}
